Results: ChEMBL document CHEMBL4190234, “Design, synthesis and anticancer activity of new monastrol analogues bearing 1,3,4-oxadiazole moiety” (Eur J Med Chem, 2017)

Legend:
Format in all cases: functional
[1] = system: HOP-62; test: Growth inhibition of human HOP62 cells at 10 uM incubated for 48 hrs by sulforhodamine B assay relative to control; conditions: HOP-62, 48 h, read-out: GI
In short: (§1)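 Single-dose screen at 10 μM final: cells in RPMI 1640, 5% FBS, 2 mM L-glutamine, plated 5,000–40,000/well, preincubated 24 h at 37°C, 5% CO2; drug 48 h; adherent cells fixed with 10% TCA, suspension cells with 16% TCA; SRB stain, absorbance 515 nm; percentage growth versus untreated control, with time-zero plates.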

[2] = system: BT-549; test: Growth inhibition of human BT549 cells at 10 uM incubated for 48 hrs by sulforhodamine B assay relative to control; conditions: BT-549, 48 h, read-out: GI; in short: as §1
[3] = system: MCF7; test: Growth inhibition of human MCF7 cells at 10 uM incubated for 48 hrs by sulforhodamine B assay relative to control; conditions: MCF7, 48 h, read-out: GI; in short: as §1
[4] = system: OVCAR-8; test: Growth inhibition of human OVCAR8 cells at 10 uM incubated for 48 hrs by sulforhodamine B assay relative to control; conditions: OVCAR-8, 48 h, read-out: GI; in short: as §1
[5] = system: UACC-257; test: Growth inhibition of human UACC257 cells at 10 uM incubated for 48 hrs by sulforhodamine B assay relative to control; conditions: UACC-257, 48 h, read-out: GI
In short: (§2)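 NCI single-dose screen: cells grown in RPMI 1640 with 5% FBS and 2 mM L-glutamine, plated at 5,000–40,000 cells/well and preincubated 24 h at 37 °C, 5% CO2. Compounds taken from DMSO stock and tested at final 10 µM for 48 h. Cells fixed with TCA, stained with 0.4% SRB, absorbance read at 515 nm. Percentage growth calculated against untreated controls; controls held DMSO at the same dilution.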

[6] = system: SNB-19; test: Growth inhibition of human SNB19 cells at 10 uM incubated for 48 hrs by sulforhodamine B assay relative to control; conditions: SNB-19, 48 h, read-out: GI; in short: as §2
[7] = system: MDA-MB-468; test: Growth inhibition of human MDA-MB-468 cells at 10 uM incubated for 48 hrs by sulforhodamine B assay relative to control; conditions: MDA-MB-468, 48 h, read-out: GI; in short: as §1
[8] = system: IGROV-1; test: Growth inhibition of human IGROV1 cells at 10 uM incubated for 48 hrs by sulforhodamine B assay relative to control; conditions: IGROV-1, 48 h, read-out: GI; in short: as §1
[9] = system: Hs-578T; test: Growth inhibition of human Hs 578T cells at 10 uM incubated for 48 hrs by sulforhodamine B assay relative to control; conditions: read-out: GI; in short: as §1
[10] = system: COLO 205; test: Growth inhibition of human COLO205 cells at 10 uM incubated for 48 hrs by sulforhodamine B assay relative to control; conditions: COLO 205, 48 h, read-out: GI; in short: as §1
[11] = system: SW-620; test: Growth inhibition of human SW620 cells at 10 uM incubated for 48 hrs by sulforhodamine B assay relative to control; conditions: SW-620, 48 h, read-out: GI; in short: as §2
[12] = system: UACC-62; test: Growth inhibition of human UACC62 cells at 10 uM incubated for 48 hrs by sulforhodamine B assay relative to control; conditions: UACC-62, 48 h, read-out: GI; in short: as §2
[13] = system: NCI-H226; test: Growth inhibition of human NCI-H226 cells at 10 uM incubated for 48 hrs by sulforhodamine B assay relative to control; conditions: NCI-H226, 48 h, read-out: GI; in short: as §1
[14] = system: SF-295; test: Growth inhibition of human SF295 cells at 10 uM incubated for 48 hrs by sulforhodamine B assay relative to control; conditions: SF-295, 48 h, read-out: GI; in short: as §2
[15] = system: A498; test: Growth inhibition of human A498 cells at 10 uM incubated for 48 hrs by sulforhodamine B assay relative to control; conditions: A498, 48 h, read-out: GI; in short: as §1
[16] = system: HT-29; test: Growth inhibition of human HT-29 cells at 10 uM incubated for 48 hrs by sulforhodamine B assay relative to control; conditions: HT-29, 48 h, read-out: GI; in short: as §1
[17] = system: U-251; test: Growth inhibition of human U251 cells at 10 uM incubated for 48 hrs by sulforhodamine B assay relative to control; conditions: U-251, 48 h, read-out: GI; in short: as §2
[18] = system: SK-MEL-28; test: Growth inhibition of human SK-MEL-28 cells at 10 uM incubated for 48 hrs by sulforhodamine B assay relative to control; conditions: SK-MEL-28, 48 h, read-out: GI; in short: as §2
[19] = system: MDA-MB-231; test: Growth inhibition of human MDA-MB-231 cells at 10 uM incubated for 48 hrs by sulforhodamine B assay relative to control; conditions: MDA-MB-231, 48 h, read-out: GI; in short: as §1
[20] = system: 786-0; test: Growth inhibition of human 786-0 cells at 10 uM incubated for 48 hrs by sulforhodamine B assay relative to control; conditions: 786-0, 48 h, read-out: GI; in short: as §1
[21] = system: SR; test: Growth inhibition of human SR cells at 10 uM incubated for 48 hrs by sulforhodamine B assay relative to control; conditions: read-out: GI; in short: as §2
[22] = system: T47D; test: Growth inhibition of human T47D cells at 10 uM incubated for 48 hrs by sulforhodamine B assay relative to control; conditions: read-out: GI; in short: as §2
[23] = system: HCT-116; test: Growth inhibition of human HCT116 cells at 10 uM incubated for 48 hrs by sulforhodamine B assay relative to control; conditions: HCT-116, 48 h, read-out: GI; in short: as §1
[24] = system: SN12C; test: Growth inhibition of human SN12C cells at 10 uM incubated for 48 hrs by sulforhodamine B assay relative to control; conditions: read-out: GI; in short: as §2
[25] = system: PC-3; test: Growth inhibition of human PC3 cells at 10 uM incubated for 48 hrs by sulforhodamine B assay relative to control; conditions: PC-3, 48 h, read-out: GI; in short: as §1
[26] = system: MDA-MB-435; test: Growth inhibition of human MDA-MB-435 cells at 10 uM incubated for 48 hrs by sulforhodamine B assay relative to control; conditions: MDA-MB-435, 48 h, read-out: GI; in short: as §1
[27] = system: SK-MEL-2; test: Growth inhibition of human SK-MEL-2 cells at 10 uM incubated for 48 hrs by sulforhodamine B assay relative to control; conditions: SK-MEL-2, 48 h, read-out: GI; in short: as §2
[28] = system: Malme-3M; test: Growth inhibition of human MALME-3M cells at 10 uM incubated for 48 hrs by sulforhodamine B assay relative to control; conditions: read-out: GI; in short: as §1
[29] = system: A549; test: Growth inhibition of human A549/ATCC cells at 10 uM incubated for 48 hrs by sulforhodamine B assay relative to control; conditions: A549, 48 h, read-out: GI; in short: as §1
[30] = system: CCRF-CEM; test: Growth inhibition of human CCRF-CEM cells at 10 uM incubated for 48 hrs by sulforhodamine B assay relative to control; conditions: read-out: GI; in short: as §1

Row | Structure (SMILES) | inhibition of growth at 10 µM [1] [%] | inhibition of growth at 10 µM [2] [%] | inhibition of growth at 10 µM [3] [%] | inhibition of growth at 10 µM [4] [%] | inhibition of growth at 10 µM [5] [%] | inhibition of growth at 10 µM [6] [%] | inhibition of growth at 10 µM [7] [%] | inhibition of growth at 10 µM [8] [%] | inhibition of growth at 10 µM [9] [%] | inhibition of growth at 10 µM [10] [%] | inhibition of growth at 10 µM [11] [%] | inhibition of growth at 10 µM [12] [%] | inhibition of growth at 10 µM [13] [%] | inhibition of growth at 10 µM [14] [%] | inhibition of growth at 10 µM [15] [%] | inhibition of growth at 10 µM [16] [%] | inhibition of growth at 10 µM [17] [%] | inhibition of growth at 10 µM [18] [%] | inhibition of growth at 10 µM [19] [%] | inhibition of growth at 10 µM [20] [%] | further results
1 | CCOC(=O)C1=C(C)NC(SCc2nnc(-c3ccc(Cl)cc3)o2)=NC1c1ccccc1 (stereo not given) | 27.8 | 42.7 | 18.2 | 20.4 | 25.9 | 11.7 | 14.7 | < 10 | < 10 | 10.4 | < 10 | 34.9 | 11.4 | 23.4 | < 10 | 22.3 | 21.2 | < 10 | < 10 | 31.4 | inhibition of growth at 10 µM [21]: 24.9%; inhibition of growth at 10 µM [22]: 53.8%; inhibition of growth at 10 µM [23]: 36.8%; inhibition of growth at 10 µM [24]: 14.8%; inhibition of growth at 10 µM [25]: 42.2%; inhibition of growth at 10 µM [26]: < 10%; inhibition of growth at 10 µM [27]: 34.5%; inhibition of growth at 10 µM [28]: < 10%; inhibition of growth at 10 µM [29]: 29%; inhibition of growth at 10 µM [30]: 12.4%
2 | CCOC(=O)C1=C(C)NC(SCc2nnc(-c3ccc(Cl)cc3)o2)=NC1c1ccc(Cl)cc1 (stereo not given) | < 10 | 24.7 | 51 | 25.2 | 13.1 | 27 | 51 | 37.7 | 16.3 | 20.4 | 14.1 | 50.1 | 30.1 | 25.9 | 19.3 | 24.8 | 26.1 | 20.2 | 37.3 | 16.6 | inhibition of growth at 10 µM [21]: 57.1%; inhibition of growth at 10 µM [22]: 50.1%; inhibition of growth at 10 µM [23]: 53.8%; inhibition of growth at 10 µM [24]: < 10%; inhibition of growth at 10 µM [25]: 51.2%; inhibition of growth at 10 µM [26]: 30.4%; inhibition of growth at 10 µM [27]: < 10%; inhibition of growth at 10 µM [28]: 18.3%; inhibition of growth at 10 µM [29]: 31%; inhibition of growth at 10 µM [30]: 60.3%
